The text below walks through data of ChEMBL document CHEMBL4480412, “Deleting a Chromatin Remodeling Gene Increases the Diversity of Secondary Metabolites Produced by Colletotrichum higginsianum” (2019).

By inhibition is commonly meant the share of the control response that was lost under treatment. For orientation: MIC means the smallest concentration in the dilution series that meets the test's criterion for growth inhibition. A low value points to a more susceptible organism.

Converted amounts (≈) assume the structure as drawn. Bounds are passed on as bounds.

The species named for assay [1] is Homo sapiens. Nature of the assay: Inhibition of hyaluronidase (unknown origin) at 200 uM relative to control.
The subject of another assay is Escherichia coli. Nature of the assay: Antibacterial activity against Escherichia coli ATCC 25922 by broth microdilution method. It counts as functional. The method, boiled down:
(§1)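 Broth microdilution run to CLSI guidelines; read-out is minimal inhibitory concentration (MIC). Chloramphenicol used as reference antibacterial.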

The next assay has as its system Micrococcus luteus. Nature of the assay: Antibacterial activity against Micrococcus luteus ATCC 10240 by broth microdilution method. It counts as functional. The procedure, abridged:
as §1
(In general: In broth dilution the organism is exposed to a series of concentrations in liquid medium.)

Another assay concerns Botrytis cinerea. The experiment in a line: Antifungal activity against Botrytis cinerea B05.10 by EUCAST method. It is filed as functional. The procedure, abridged:
(§2)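 Susceptibility testing by the EUCAST method; read-out is minimal inhibitory concentration (MIC). Amphotericin B used as reference antifungal.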

Assay [2] in a line: Antioxidant activity assessed as DPPH radical scavenging activity at 200 uM. It is filed as functional.
A further assay relates to Rhizopus arrhizus. The experiment in a line: Antifungal activity against Rhizopus oryzae ATCC 11145 by EUCAST method. It is filed as functional. The method, boiled down: as §2
In the next assay the test system is Bacillus spizizenii. Nature of the assay: Antibacterial activity against Bacillus subtilis ATCC 6633 by broth microdilution method. It is filed as functional. The method, boiled down: as §1
Assay [3] is filed under the species Homo sapiens. Nature of the assay: Inhibition of elastase (unknown origin) at 200 uM relative to control.
A further assay relates to Aspergillus ochraceus. Nature of the assay: Antifungal activity against Aspergillus ochraceus ATCC 1009 by EUCAST method. It counts as functional. The method, boiled down: as §2
In assay [4] the target is T1, Tyrosinase (Homo sapiens) (UniProt P14679).
T1 sequence (whole entry): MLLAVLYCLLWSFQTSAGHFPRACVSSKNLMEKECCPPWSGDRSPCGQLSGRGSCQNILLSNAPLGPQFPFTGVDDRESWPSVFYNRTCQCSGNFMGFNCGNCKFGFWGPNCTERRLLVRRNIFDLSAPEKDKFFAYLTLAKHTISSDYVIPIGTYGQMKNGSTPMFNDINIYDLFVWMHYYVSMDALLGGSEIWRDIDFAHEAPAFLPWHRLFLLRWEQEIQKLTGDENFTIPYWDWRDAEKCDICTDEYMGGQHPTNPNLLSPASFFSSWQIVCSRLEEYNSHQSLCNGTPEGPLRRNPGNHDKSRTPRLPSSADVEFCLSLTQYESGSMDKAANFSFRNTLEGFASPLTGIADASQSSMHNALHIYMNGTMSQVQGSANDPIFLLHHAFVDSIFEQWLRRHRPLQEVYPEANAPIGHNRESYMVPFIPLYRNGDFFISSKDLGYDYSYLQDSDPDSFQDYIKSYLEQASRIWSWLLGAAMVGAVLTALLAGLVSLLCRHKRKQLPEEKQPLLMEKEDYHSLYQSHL
The experiment in a line: Inhibition of tyrosinase (unknown origin) at 200 uM relative to control.

In assay [5] the target is Collagenase (Homo sapiens) (UniProt P08253+P14780+P22894+P45452+P03956). Nature of the assay: Inhibition of collagenase (unknown origin) at 200 uM relative to control. It is filed as protein assay.

As for `CC(C)=CCc1c(O)cc(C)c(C=O)c1O`, the inhibition (in the assay listed under Homo sapiens [1]; in assay [2]; in the assay listed under Homo sapiens [3]; in assay [4]; in assay [5]) was under 20% each time. Also, the MIC against Escherichia coli, in the assay with Micrococcus luteus, with Botrytis cinerea, in the assay on Rhizopus arrhizus, against Bacillus spizizenii and with Aspergillus ochraceus was over 225 µM each time.
Take `C=C1CC[C@@H]2[C@](C)(CC[C@H]3O[C@H](C(C)(C)O)CC[C@@]23C)[C@@H]1Cc1c(O)c(C)c(C)oc1=O`: the inhibition (in the assay listed under Homo sapiens [1]; in assay [2]; in the assay listed under Homo sapiens [3]; in [4]; in [5]) was under 20% each time. Besides, the MIC against Escherichia coli, against Micrococcus luteus, against Botrytis cinerea, in the assay with Rhizopus arrhizus, in the assay on Bacillus spizizenii and in the assay with Aspergillus ochraceus was over 225 µM in each case.
With `C=C1CC[C@@H]2[C@](C)(CC[C@H]3O[C@@H](C(C)(C)O)CC[C@@]23C)[C@@H]1Cc1c(O)c(C)c(C)oc1=O`, the inhibition (in the assay filed under Homo sapiens [1]; in assay [2]; in the assay filed under Homo sapiens [3]; in [4]; in assay [5]) was under 20% each time. Besides, the MIC against Escherichia coli, against Micrococcus luteus, against Botrytis cinerea, in the assay on Rhizopus arrhizus, in the assay with Bacillus spizizenii and against Aspergillus ochraceus was over 225 µM each time.
Regarding `CC(C)=CCc1c(O)cc(C)c(C(=O)O)c1O`, the inhibition (in the assay listed under Homo sapiens [1]; in assay [2]; in the assay filed under Homo sapiens [3]; in assay [4]; in assay [5]) was under 20% each time. In addition, the MIC in the assay with Escherichia coli, in the assay on Micrococcus luteus, with Botrytis cinerea, in the assay on Rhizopus arrhizus, with Bacillus spizizenii and against Aspergillus ochraceus was over 225 µM in each case.
As for `O=C(N[C@H](CO)[C@H](O)c1ccc([N+](=O)[O-])cc1)C(Cl)Cl` [CHLORAMPHENICOL], the MIC against Escherichia coli, in the assay on Micrococcus luteus and against Bacillus spizizenii was 10 µM (≈ 3.23 µg/mL) throughout.
Turning to `C[C@@H]1[C@H](O)[C@@H](C)/C=C/C=C/C=C/C=C/C=C/C=C/C=C/[C@H](O[C@@H]2O[C@H](C)[C@@H](O)[C@H](N)[C@@H]2O)C[C@@H]2O[C@](O)(C[C@@H](O)C[C@@H](O)[C@H](O)CC[C@@H](O)C[C@@H](O)CC(=O)O[C@H]1C)C[C@H](O)[C@H]2C(=O)O` [AMPHOTERICIN B], the MIC with Botrytis cinerea, in the assay on Rhizopus arrhizus and in the assay with Aspergillus ochraceus was 2 µM (≈ 1.85 µg/mL) in each case.
In the case of `CO[C@@H]1[C@@H](O)[C@H](O)[C@H](OC(=O)C2=CC[C@H](C(C)C)[C@H]3C=C(C)CC[C@@H]23)[C@H](OC)[C@H]1O`, the inhibition (in the assay listed under Homo sapiens [1]; in [2]; in the assay filed under Homo sapiens [3]; in assay [4]; in assay [5]) was under 20% throughout. Further, the MIC against Escherichia coli, in the assay with Micrococcus luteus, in the assay with Botrytis cinerea, with Rhizopus arrhizus, against Bacillus spizizenii and against Aspergillus ochraceus was over 225 µM in each case.
